# Test results published in ChEMBL document CHEMBL1275392, “Assessment of chemoselective neoglycosylation methods using chlorambucil as a model” (2010).
# Experiments:
# A549 = assay: Growth inhibition of human A549 cells expressing p53 after 7 days by celltiter-glo assay; type: functional; conditions: A549, 168 h
# SK-OV-3 = assay: Growth inhibition of human SKOV3 cells after 7 days by celltiter-glo assay; type: functional; conditions: SK-OV-3, 168 h
# MCF7 = assay: Growth inhibition of human MCF7 cells after 7 days by celltiter-glo assay; type: functional; conditions: MCF7, 168 h
# [1] = Growth inhibition of human p53 deficient Hep3B cells after 7 days by celltiter-glo assay; type: functional, Hep 3B2; conditions: 168 h
# In short: (§1)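 Cells seeded at 500 per well in 384-well plates. Compounds came from 30 mM DMSO stocks, serially diluted and tested in quadruplicate. Incubation was 7 d at 37 °C under 5% CO2. Calcein AM (10 μM) and EthD-1 were added, followed by a fluorescence read. CellTiter-Glo lysis was then done for 10 min at room temperature, with a luminescence read. GI50 came from curve fitting.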
# DU-145 = assay: Growth inhibition of human DU145 cells after 7 days by celltiter-glo assay; type: functional; conditions: DU-145, 168 h
# SF-268 = assay: Growth inhibition of human SF268 cells after 7 days by celltiter-glo assay; type: functional; conditions: SF-268, 168 h
# HT-29 = assay: Growth inhibition of human HT-29 cells after 7 days by celltiter-glo assay; type: functional; conditions: HT-29, 168 h
# HCT-15 = assay: Growth inhibition of human HCT15 cells after 7 days by celltiter-glo assay; type: functional; conditions: HCT-15, 168 h
# [2] = Growth inhibition of human p53 deficient H1299 cells after 7 days by celltiter-glo assay; type: functional; conditions: NCI-H1299, 168 h; in short: as §1
# NCI-H460 = assay: Growth inhibition of human NCI-H460 cells after 7 days by celltiter-glo assay; type: functional; conditions: NCI-H460, 168 h
Structure (SMILES),GI50 (A549) [µM],GI50 (SK-OV-3) [µM],GI50 (MCF7) [µM],GI50 [1] [µM],GI50 (DU-145) [µM],GI50 (SF-268) [µM],GI50 (HT-29) [µM],GI50 (HCT-15) [µM],GI50 [2] [µM],GI50 (NCI-H460) [µM]
CON(CCCc1ccc(N(CCCl)CCCl)cc1)[C@@H]1O[C@H](CO)[C@@H](O)[C@H](O)[C@H]1F,2.6,2,7.3,3.2,4.2,2.2,2.4,1.08,1.2,6.4
CON(CCCc1ccc(N(CCCl)CCCl)cc1)C1O[C@H](CO)[C@@H](O)[C@H](O)[C@@H]1O (stereo not given in full),3.5,2.3,1.9,3.2,5.1,1.8,2.6,1.9,1.01,7.8
CON(CCCc1ccc(N(CCCl)CCCl)cc1)[C@H]1OC[C@H](O)[C@@H](O)[C@@H]1O,2.2,2.4,1.2,1.6,2.2,1.5,1.5,0.83,0.93,2.9
CON(CCCc1ccc(N(CCCl)CCCl)cc1)C1O[C@@H](CO)[C@H](O)[C@H](O)[C@@H]1O (stereo not given in full),3.5,3.1,9,2.5,6,3.2,2.2,1.7,1.3,10.4
CON(CCCc1ccc(N(CCCl)CCCl)cc1)C1O[C@H](C(=O)O)[C@H](O)[C@H](O)[C@H]1O (stereo not given in full),17.1,12.8,4.5,14.7,16.3,8.9,14.9,8.1,4.9,34
CO[C@@H]1[C@@H](O)[C@H](N(CCCc2ccc(N(CCCl)CCCl)cc2)OC)O[C@H](CO)[C@H]1O,3.6,2.4,8.3,4.2,5.1,2.8,2.7,1.1,1.7,7.8
CON(CCCc1ccc(N(CCCl)CCCl)cc1)[C@H]1O[C@H](CO)[C@H](O)[C@H](O)[C@@H]1O,2.6,2,1.5,2.4,3.3,1.7,1.8,2.2,3,5
CON(CCCc1ccc(N(CCCl)CCCl)cc1)C1C[C@H](O)[C@H](O)[C@@H](C)O1 (stereo not given in full),2.7,3,6.3,3.2,4.3,2.8,2.1,1.3,1.1,6.5
CON(CCCc1ccc(N(CCCl)CCCl)cc1)[C@@H]1OC[C@@H](O)[C@H]1O,3.1,2.6,8,4.1,5,2.4,1.6,0.77,1.1,7.8
CON(CCCc1ccc(N(CCCl)CCCl)cc1)C1O[C@H](CO)[C@@H](O)[C@@H](O)[C@H]1O (stereo not given in full),3.4,3,9.3,4.4,5.8,3.1,0.6,0.97,0.53,9.5
CON(CCCc1ccc(N(CCCl)CCCl)cc1)C1OC[C@@H](O)[C@@H](O)[C@@H]1O (stereo not given in full),2,2,4.6,1.6,3.3,1.8,1.5,0.9,0.73,5
[O-]/[N+](=C\[C@@H](O)[C@H](O)CO)CCCc1ccc(N(CCCl)CCCl)cc1,3,2.6,2,1.7,3.6,1.2,3.2,2.5,1.07,3.8
CON(CCCc1ccc(N(CCCl)CCCl)cc1)C1O[C@@H](C)[C@@H](OCc2ccccc2)[C@@H](OCc2ccccc2)[C@@H]1OCc1ccccc1 (stereo not given in full),6.4,7.2,4,9.5,10,5.7,7.5,4.6,3.3,15.8
CON(CCCc1ccc(N(CCCl)CCCl)cc1)C1O[C@@H](C)[C@H](OC(C)=O)[C@@H](OC(C)=O)[C@H]1OC(C)=O (stereo not given in full),3.5,3.9,3.2,4.6,4.5,3,4.3,3.7,5,7.8
